To fix the notation:
B1: tRNA (parent)
chain: GUUCCGUUGGCGUAAUGGUAACGCGUCUCCCUCCUAAGGAGAAGACUGCGGGUUCGAGUCCCGUACGGAACG

This sample holds only a part of the variants without activity.

This data set covers variants of B1. The data set can be described thus: yeast fitness relative to wild type (ratio to wild type); higher = fitter; tRNA-Arg(CCU), competitive growth, 37 C, YPD. The procedure, abridged: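 For this measurement, the tRNA-Arg(CCU) gene was varied by chemical synthesis at a 3% per-site mutation rate across 69 sites, and each variant was placed at the native genomic locus in Saccharomyces cerevisiae. The pooled strains went through a 24-hour competition in YPD at 37°C in six parallel replicates, with amplicons from start and end populations read by 100-nucleotide paired-end sequencing. Darwinian fitness relative to wild type followed from the change in each genotype's frequency. Genotypes needed ≥ 100 starting reads, and estimates < 0.5 were set to 0.5.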
On to U16G C46A C66A, for which the yeast fitness was at most 0.5.

Take U16C C22G G58A U64G: the yeast fitness was at most 0.5. Then U16G G17A C33A, with 0.539; and U16G A57G C66U A69U, with at most 0.5. Take U16C C22G U53A: the yeast fitness was found to be 0.544. Consider G17A A36U C49U C62U, for which the yeast fitness is at most 0.5. Turning to U16C C46A G56A, the yeast fitness came to 0.769. The same measure for U16C A43U G51C A57C C60G G67A: at most 0.5; for G17A A43G: 0.735. Consider G17A A43C, for which the yeast fitness was determined as 0.698. The same measure for G17A A43U: 0.81; for U16G U26A C34U C62A: at most 0.5. Regarding U16G C27G U54C, the yeast fitness is 0.633. Then U16C U26G C61U, with at most 0.5.

As for U16G C27G C49A C60A, the yeast fitness is at most 0.5. Then U16G G23A A40C C66U, with at most 0.5; and U16C C29G C49U, with 0.535.

For G17A A37C G52C G56C C60A U64A, the yeast fitness is at most 0.5. Then U16C A43C U54A C60U G68A, with 0.55; and U16C G17C C31U A37U, with at most 0.5.

With U16G A37U U47A G52U, the yeast fitness is at most 0.5. Then U16C C22U A37U C49A, with 0.574; and U16C A70C, with 1.1. For U16C A70G, the yeast fitness stood at 0.945. The same measure for U16G G39A A45C C61A: 0.617. G17A A40U G48A: the yeast fitness was at most 0.5. As to U16G U54C A69C, the yeast fitness was determined as 0.718. The same measure for U16C G48C C49U A65C A70C: at most 0.5; for U16G G44C G68A A69U: 0.609. The same measure for U16C G58A: 0.87; for U16G G48C: 0.835. U16C C22U: the yeast fitness came to 0.741. Then U16C C22G, with 0.968; and U16C C62U C66U, with 0.722. Then U16G A45U G50A C66U, with at most 0.5; and U16C C30U A36U, with at most 0.5; and U16C U19C U35C, with at most 0.5. With U16C C29U G58A A69U, the yeast fitness amounted to 0.577. For U16C C33U C60U G67C, the yeast fitness is at most 0.5. U16C U47C U64G: the yeast fitness is at most 0.5. G17A A20C C49G: the yeast fitness is at most 0.5. As for U16G U28A G52C U54A C66U, the yeast fitness is at most 0.5. With G17A A21C C31U, the yeast fitness is at most 0.5. For U16C C49U A69U, the yeast fitness is 0.555. For U16C C49U, the yeast fitness stood at 0.867. In the case of U16C C49G, the yeast fitness was determined as 0.909. The same measure for U16G C46U A69C: 1.07; for U16G G23C G48A C61A: 0.577; for U16G C22G A43C: 0.587.

Turning to U16C C22G U54C, the yeast fitness came to 0.661. Turning to U16C G41C C46A, the yeast fitness was 0.721. Consider U16C C22U A37U, for which the yeast fitness was 0.576.

As to U16G C24U, the yeast fitness came out at 0.822. The same measure for U16G C24U G44A C46G: at most 0.5; for U16G C22U A37U G50C: at most 0.5; for G17A A21C U53A: at most 0.5.

U16G A20C G25A A43U G50A C55U: the yeast fitness was at most 0.5. Then U16C U19C A65G, with 1.05.

Turning to U16C U19A, the yeast fitness turned out to be 1.16. The same measure for U16C U47C G51U: at most 0.5; for G17A A43C C49U U54A G56C A65U A70C: 0.565; for U16C C22G C62U: 0.716. U16C C22A C24A U26C: the yeast fitness was at most 0.5. As for G17A A20G C31U U35C A57G, the yeast fitness came to 0.573. Consider U16C C30U C34G G39A, for which the yeast fitness is at most 0.5. In the case of U16C C61G, the yeast fitness stood at 0.63.

Consider U16C C55U A57C G58A, for which the yeast fitness is 0.593.

Regarding U16C U19A U26A, the yeast fitness was 0.648. The same measure for U16C C30A A37U: at most 0.5; for U16C U28G C30G A40C A42U: at most 0.5; for U16G C49U G52A G63A: 0.632. For the variant U16C C60U, the yeast fitness was found to be 0.79. U16G A20C C60U: the yeast fitness is at most 0.5.

For U16C C29A, the yeast fitness is 0.629.

As for U16C C29U, the yeast fitness worked out at 0.738.

With G17A A20G U28A U35A, the yeast fitness was determined as 0.561. On to U16G U19C U28C, for which the yeast fitness stood at 0.986. On to U16C C31G G41A G52C C60U C62G C66G, for which the yeast fitness is at most 0.5. In the case of U16C C22U C24U C29U C60U, the yeast fitness is 0.551. Consider U16G A21U C46G, for which the yeast fitness was at most 0.5. For the variant G17A A21G C22A A40U C61U, the yeast fitness is at most 0.5. Take U16C C29U A36U A40C C46U U64C: the yeast fitness is at most 0.5. The same measure for U16C C29G U53A U64C: at most 0.5; for U16C A43C U54A C55U C60U G68A: at most 0.5.

As for U16C C62G, the yeast fitness turned out to be 0.717.

As to U16G C31G A65C, the yeast fitness is at most 0.5. Take U16G C29G C33U G39A C49U: the yeast fitness was at most 0.5. In the case of U16C G17C C27G A65U, the yeast fitness was at most 0.5. As to U16C C22U G68C, the yeast fitness was at most 0.5.

Turning to U16C C27U U64G, the yeast fitness stood at 0.536.

For the variant U16C C55A G67A A70G, the yeast fitness is at most 0.5.

Regarding U16C A57U C66U, the yeast fitness came to 0.531. On to U16G U47A, for which the yeast fitness came to 0.781. For the variant U16G U35C G56C, the yeast fitness is at most 0.5. In the case of U16C C34U C49G, the yeast fitness was at most 0.5. As for U16G G39A A45C G67A, the yeast fitness was at most 0.5. U16G A69C: the yeast fitness is 1.04. With U16C C27A, the yeast fitness turned out to be 0.963. With U16C C27U, the yeast fitness stood at 1.02. As to G17A A45U G52A C61U, the yeast fitness was at most 0.5. As to U16C C66A, the yeast fitness came out at 0.711.

As to G17A A40U G58C, the yeast fitness is 0.672. In the case of U16C C33U G63C, the yeast fitness stood at 0.508. On to U16G U26G C29A A57C, for which the yeast fitness is at most 0.5. For the variant U16C G44A U54C G56C, the yeast fitness turned out to be 0.558. For the variant G17A A42C, the yeast fitness worked out at 0.645.

Regarding G17A A42U A57U C61G, the yeast fitness is 0.591.

Regarding G17A A42G A70C, the yeast fitness was at most 0.5.

For the variant U16G U26G A36G, the yeast fitness worked out at 0.58.

On to G17A A20C G25A G68C, for which the yeast fitness was at most 0.5. Consider U16G C34U, for which the yeast fitness was determined as 0.63. Regarding U16G U26G A36G G67U G68C, the yeast fitness was at most 0.5. Regarding U16C C22G C46G C49U A69U, the yeast fitness amounted to 0.55.

In the case of U16G U19G C33U A40C G41A A43C C61G, the yeast fitness was at most 0.5.

G17A A20G: the yeast fitness was 0.793.

U16C U35C U47C: the yeast fitness was at most 0.5. The same measure for G17A A20G A57C: 0.558; for U16C G23C G51C: at most 0.5.

Regarding U16C C27G A43C C62U, the yeast fitness is at most 0.5. As to U16C U35A C61A A70U, the yeast fitness was 0.532. Then U16C C22U U47A C60G C62A, with at most 0.5; and U16C G56A A69U, with 0.799; and U16G A40C, with 0.761. Take U16C A65U: the yeast fitness stood at 0.965.

With U16C A65G, the yeast fitness was 0.95. Then U16C A65C, with 0.955; and U16C A43C U54A, with at most 0.5.

As for U16G U53A U59A C66A, the yeast fitness is at most 0.5. Turning to U16C C31A, the yeast fitness was 0.906. Take U16C C31U: the yeast fitness amounted to 0.953. Turning to U16G U54C C60A, the yeast fitness is at most 0.5.

Take U16G G68U: the yeast fitness is 0.853. The same measure for U16G C31G A45U: 0.974; for G17A A20U C24U: 0.547; for U16G C34U A57G A69C: at most 0.5. With U16C C30G C61U G68A, the yeast fitness was at most 0.5. As for U16G C30U, the yeast fitness is 0.777. For the variant U16C G68C A69U, the yeast fitness was at most 0.5.

As for U16G U59C C60G, the yeast fitness is at most 0.5. Turning to U16G A45G C66U, the yeast fitness was found to be 0.771.

For the variant U16C G67A, the yeast fitness was 0.891. In the case of U16C G39A C61G C62G, the yeast fitness was at most 0.5.

Take U16G C22G A70G: the yeast fitness came to 0.767. For U16C C31U C33A C34G U35A G52A, the yeast fitness was at most 0.5. U16C U28A: the yeast fitness was 0.827. Take G17A A45C G63C C66U: the yeast fitness was at most 0.5. Turning to U16C C30A G41C A45C C46G, the yeast fitness is at most 0.5. For U16C C27G C33A G38C A42G, the yeast fitness turned out to be 0.884.

In the case of U16G U54C, the yeast fitness stood at 0.704.

With U16G A37G A45C C61G A69C, the yeast fitness is at most 0.5.

On to U16C C22U C24U C29U, for which the yeast fitness is at most 0.5.

For U16G U35A A45C G52A, the yeast fitness is at most 0.5. With G17A A45U, the yeast fitness was 0.763. As to G17A A45C, the yeast fitness was determined as 0.735.

In the case of U16C C22U G25A C31G G52A, the yeast fitness came to 0.589. Then U16G G18A A21U A40C G58C A65C C66G, with at most 0.5.

U16C U26C A36C U64A A70C: the yeast fitness was at most 0.5. Take U16C G25C U47A A65G: the yeast fitness was at most 0.5. Take U16G U35A G51C C61U: the yeast fitness is at most 0.5.

With U16C A43U G48C C60G, the yeast fitness is at most 0.5. With U16G A42C U47C, the yeast fitness was 0.676. With U16G U28C G51A C55G, the yeast fitness is at most 0.5.

As to U16G A70C, the yeast fitness was found to be 0.911. For U16G A70G, the yeast fitness was 1.03. Consider U16G G44C C62A, for which the yeast fitness was found to be 0.875. On to U16G G44C C62U, for which the yeast fitness was 0.566. With U16C G17A C33U C49A C62G, the yeast fitness came out at 0.57.
